From ChEMBL document CHEMBL1255300, “Pharmacodynamics of the antibacterial effect and emergence of resistance to tomopenem, formerly RO4908463/CS-023, in an in vitro pharmacokinetic model of Staphylococcus aureus infection” (Antimicrob Agents Chemother, 2008)
Values after ≈ are worked out from the molar mass of the structure shown. Active and inactive are the calls of the source. The calls are words filed in the database; no cut-off is given here.

What was measured:
[1] = tested on: Staphylococcus aureus; test: Antibacterial activity against methicillin-resistant Staphylococcus aureus 33827 assessed as viable count at 4 times of MIC after 24 hrs using 10^6 CFU/ml inoculum; type: functional, organism-based
[2] = tested on: Staphylococcus aureus; test: Antibacterial activity against methicillin-resistant Staphylococcus aureus 33815 infected in in vitro pharmacokinetic model assessed as reduction in viable count at 750 mg, iv every 8 hrs measured after 24 hrs using 10^6 CFU/ml inoculum; type: functional
In short: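 Single-compartment dilutional in vitro PK model, 37°C, stirred, in 10% Mueller-Hinton broth. […] Inoculum 10^6 CFU/ml from a 24-h plate culture was added 45 min before dosing. Viable counts by spiral plating on nutrient agar with β-lactamase neutralization. Log change was taken from time 0; detection limit 10^2 CFU/ml; at least triplicate.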

[3] = tested on: Staphylococcus aureus; test: Antibacterial activity against methicillin-resistant Staphylococcus aureus 33820 assessed as viable count at 2 times of MIC after 24 hrs using 10^6 CFU/ml inoculum; type: functional, organism-based
[4] = tested on: Staphylococcus aureus; test: AUBKC (0 to 24 hrs) in methicillin-resistant Staphylococcus aureus 33827 infected in in vitro pharmacokinetic model at 1500 mg, iv every 8 hrs using 10^8 CFU/ml inoculum; type: functional
In short: (§1)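 Single-compartment dilutional in vitro PK model at 37°C in 10% Mueller-Hinton broth, stirred, flow 132 ml/h. […] Inoculum 10^6 CFU/ml added 45 min before dosing, or 10^8 CFU/ml run overnight. Viable counts with β-lactamase neutralisation. AUBKC by log-linear trapezoidal rule, at least triplicate.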

[5] = tested on: Staphylococcus aureus; test: AUBKC (0 to 24 hrs) in methicillin-resistant Staphylococcus aureus 33921 infected in in vitro pharmacokinetic model at 750 mg, iv every 8 hrs using 10^6 CFU/ml inoculum; type: functional; in short: as §1
[6] = tested on: Staphylococcus aureus; test: Antibacterial activity against methicillin-resistant Staphylococcus aureus 33827 infected in in vitro pharmacokinetic model assessed as time required to 99% killing at 1500 mg, iv every 8 hrs using 10^8 CFU/ml inoculum; type: functional
In short: (§2)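 Single-compartment dilutional in vitro PK model, 10% Mueller-Hinton broth, 37°C, stirred, dilution 132 ml/h. […] Inoculum 10^6 CFU/ml (added 45 min pre-dose) or 10^8 CFU/ml (run overnight). Viable counts by spiral plating, beta-lactamase neutralization, detection limit 10^2 CFU/ml. At least triplicate.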

[7] = tested on: Staphylococcus aureus; test: T>MIC for 3-log drop in count in methicillin-resistant Staphylococcus aureus 33829 in in vitro pharmacokinetic model after 24 hrs using 10^6 CFU/ml inoculum; type: functional
[8] = tested on: Staphylococcus aureus; test: Antibacterial activity against methicillin-resistant Staphylococcus aureus 33827 infected in in vitro pharmacokinetic model assessed as reduction in viable count at 750 mg, iv every 8 hrs measured after 48 hrs using 10^6 CFU/ml inoculum; type: functional; in short: as §2
[9] = tested on: Staphylococcus aureus; test: Antibacterial activity against methicillin-resistant Staphylococcus aureus 33922 assessed as viable count at 4 times of MIC after 48 hrs using 10^6 CFU/ml inoculum; type: functional, organism-based
[10] = tested on: Staphylococcus aureus; test: T>MIC for 3-log drop in count in methicillin-resistant Staphylococcus aureus 33815 in in vitro pharmacokinetic model after 24 hrs using 10^8 CFU/ml inoculum; type: functional
[11] = tested on: Staphylococcus aureus; test: Antibacterial activity against methicillin-resistant Staphylococcus aureus 33922 by broth dilution method; type: functional
[12] = tested on: Staphylococcus aureus; test: Antibacterial activity against methicillin-resistant Staphylococcus aureus 33922 infected in in vitro pharmacokinetic model assessed as time required to 99% killing at 750 mg, iv every 8 hrs using 10^8 CFU/ml inoculum; type: functional
[13] = tested on: Staphylococcus aureus; test: Antibacterial activity against methicillin-resistant Staphylococcus aureus 33829 in in vitro pharmacokinetic model assessed as viable count at 4 times of MIC; type: functional
In short: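 Preexposure population analysis: time-zero model samples plated on nutrient agar without drug and with drug at multiples of the 10% broth MIC. Growth reported as log CFU/ml, detection limit 2 log10.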

[14] = tested on: Staphylococcus aureus; test: T>MIC for 1-log drop in count in methicillin-resistant Staphylococcus aureus 33815 in in vitro pharmacokinetic model after 24 hrs using 10^8 CFU/ml inoculum; type: functional
[15] = tested on: Staphylococcus aureus; test: Antibacterial activity against methicillin-resistant Staphylococcus aureus 33827 infected in in vitro pharmacokinetic model assessed as reduction in viable count at 750 mg, iv every 8 hrs measured after 48 hrs using 10^8 CFU/ml inoculum; type: functional; in short: as §2
[16] = tested on: Staphylococcus aureus; test: Antibacterial activity against methicillin-sensitive Staphylococcus aureus 5956 infected in in vitro pharmacokinetic model assessed as reduction in viable count at 1500 mg, iv every 8 hrs measured after 24 hrs using 10^6 CFU/ml inoculum; type: functional
[17] = tested on: Staphylococcus aureus; test: Antibacterial activity against methicillin-resistant Staphylococcus aureus 33815 infected in in vitro pharmacokinetic model assessed as reduction in viable count at 1500 mg, iv every 8 hrs measured after 12 hrs using 10^8 CFU/ml inoculum; type: functional
In short: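 PK model at 37°C in 10% MHB. […] A 0.5 McFarland suspension (1 ml) was added and the model run overnight to reach 10^8 CFU/ml before dosing. Counts were spiral-plated on nutrient agar with β-lactamase. Change in log CFU/ml was measured from time 0; at least triplicate.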

[18] = tested on: Staphylococcus aureus; test: Antibacterial activity against methicillin-resistant Staphylococcus aureus 33922 infected in in vitro pharmacokinetic model assessed as reduction in viable count at 750 mg, iv every 8 hrs measured after 36 hrs using 10^8 CFU/ml inoculum; type: functional
[19] = tested on: Staphylococcus aureus; test: Antibacterial activity against methicillin-resistant Staphylococcus aureus 33829 assessed as viable count at 4 times of MIC after 48 hrs using 10^6 CFU/ml inoculum; type: functional, organism-based
[20] = tested on: Staphylococcus aureus; test: Antibacterial activity against methicillin-resistant Staphylococcus aureus 33922 infected in in vitro pharmacokinetic model assessed as reduction in viable count at 1500 mg, iv every 8 hrs measured after 24 hrs using 10^8 CFU/ml inoculum; type: functional
[21] = tested on: Staphylococcus aureus; test: T>MIC for 3-log drop in count in methicillin-resistant Staphylococcus aureus 33820 in in vitro pharmacokinetic model after 24 hrs using 10^6 CFU/ml inoculum; type: functional
[22] = tested on: Staphylococcus aureus; test: AUBKC (0 to 48 hrs) in methicillin-resistant Staphylococcus aureus 33820 infected in in vitro pharmacokinetic model at 750 mg, iv every 8 hrs using 10^6 CFU/ml inoculum; type: functional; in short: as §1
[23] = tested on: Staphylococcus aureus; test: Antibacterial activity against methicillin-resistant Staphylococcus aureus 33827 infected in in vitro pharmacokinetic model assessed as reduction in viable count at 1500 mg, iv every 8 hrs measured after 48 hrs using 10^8 CFU/ml inoculum; type: functional; in short: as §2
[24] = tested on: Staphylococcus aureus; test: Antibacterial activity against methicillin-resistant Staphylococcus aureus 33815 in in vitro pharmacokinetic model assessed as viable count at 2 times of MIC; type: functional
In short: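 Preexposure population analysis profile: model sample at time zero plated on nutrient agar with tomopenem at multiples of the MIC. Growth counted as log CFU/ml, detection limit 2 log10.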

[25] = tested on: Staphylococcus aureus; test: Antibacterial activity against methicillin-resistant Staphylococcus aureus 33922 infected in in vitro pharmacokinetic model assessed as reduction in viable count at 1500 mg, iv every 8 hrs measured after 12 hrs using 10^6 CFU/ml inoculum; type: functional
[26] = tested on: Staphylococcus aureus; test: T>MIC for 1-log drop in count in methicillin-resistant Staphylococcus aureus 33820 in in vitro pharmacokinetic model after 24 hrs using 10^6 CFU/ml inoculum; type: functional

## C[C@@H](O)[C@H]1C(=O)N2C(C(=O)O)=C(S[C@H]3C[C@@H](C(=O)N4CC[C@H](NC(=O)CNC(=N)N)C4)N(C)C3)[C@H](C)[C@H]12 [TOMOPENEM]
[1]
  Activity: inactive
[2]
  log10CFU/ml: 4.2
[3]
  Activity: inactive
[4]
  AUBC: 84.4 log10CFU/ml.hr
[5]
  AUBC: 30.9 log10CFU/ml.hr
[6]
  Time: 12 h
[7]
  fT>MIC: 21.5%
[8]
  log10CFU/ml: 3.3
[9]
  Activity: inactive
[10]
  fT>MIC: 3.3%
[11]
  MIC: 0.5 µg/mL (≈ 0.93 µM)
[12]
  Time: 12 h
[13]
  log10CFU/ml: 5.4
[14]
  fT>MIC: 1%
[15]
  log10CFU/ml: 5.9
[16]
  log10CFU/ml: 4.4
[17]
  log10CFU/ml: 1.5
[18]
  log10CFU/ml: 5.5
[19]
  Activity: Active
[20]
  log10CFU/ml: 5
[21]
  fT>MIC: 20.4%
[22]
  AUBC: 28.6 log10CFU/ml.hr
[23]
  log10CFU/ml: 5.9
[24]
  log10CFU/ml: <2
[25]
  log10CFU/ml: 4.2
[26]
  fT>MIC: 9.9%
